Measurements published in ChEMBL document CHEMBL4725355, “Design, Synthesis, and Preclinical Evaluation of 3-Methyl-6-(5-thiophenyl)-1,3-dihydro-imidazo[4,5-b]pyridin-2-ones as Selective GluN2B Negative Allosteric Modulators for the Treatment of Mood Disorders” (J Med Chem, 2020).

Key:
[1] = AUC (0 to 24 hrs) in Sprague-Dawley rat at 500 mg/kg, po administered via gavage after 24 hrs using HPMC formulation by LC-MS/MS analysis; type: ADME, organism-based; set-up: route oral, dose 500 mg/kg, time <=24; details: in vivo
Method in brief: (§1)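 Single oral gavage dose to male Sprague Dawley rats, 3 per dose level. Vehicles were a standard suspension in 5% HPMC (125, 250, 500 or 1000 mg/kg) or a nanosuspension (API:polymer 4:1), with stock diluted in vehicle on the day of dosing (100, 250 or 500 mg/kg). Blood was sampled at time points from 0.5 to 24 h.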

[2] = Volume of distribution at steady state in Sprague-Dawley rat at 0.5 mg/kg, iv or 2.5 mg/kg, po using 1:1 PEG-400/water formulation by LC-MS/MS analysis; type: ADME, organism-based; details: in vivo
Method in brief: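 Rat PK at 0.5 mg/kg i.v. and 2.5 mg/kg p.o., vehicle 1:1 PEG400/water. n=3, values given as mean ± SD.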

[3] = Tmax in mouse at 2.5 mg/kg, po by LC-MS/MS analysis; type: ADME, organism-based; details: in vivo
[4] = Efflux ratio of apparent permeability across basolateral to apical side over apical to basolateral side in MDCK-MDR1 cells at 5 uM measured after 60 mins by LC-MS/MS analysis; type: ADME, cell-based, Canis lupus familiaris; details: dog
Method in brief: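 MDCK-MDR1 cells, passages 6-30, seeded at 3.4×10^5 cells/cm² and cultured 3 days. Test compound at 5 µM final (1% DMSO) in HBSS, pH 7.4, applied to the donor side. A→B and B→A runs at 37 °C for 60 min, in duplicate, quantified by LC/MS/MS. Efflux ratio taken as B-A/A-B; monolayer integrity checked by lucifer yellow.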

[5] = Cmax in Sprague-Dawley rat at 500 mg/kg, po administered via gavage after 24 hrs using HPMC formulation by LC-MS/MS analysis; type: ADME, organism-based; set-up: route oral, time 24 hrs, dose 500 mg/kg; details: in vivo; method in brief: as §1
[6] = Drug level in Sprague-Dawley rat brain cerebellum at 0.03 mg/kg, iv after 5 min by LC-MS/MS analysis; type: ADME, organism-based; details: read-out: Drug uptake
Method in brief: (§2)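 Single i.v. dose of 0.03 mg/kg in 50% (w/v) PEG/water, pH 7.4; rats n=3 per group, killed at 5, 10, 30, 60 and 120 min. Cerebellum, cortex, striatum and hippocampus dissected, weighed and homogenized; drug quantified by LC-MS/MS and normalized to tissue weight. P<0.05 taken as significant versus cerebellum.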

[7] = Tmax in Sprague-Dawley rat at 100 mg/kg, po administered via gavage after 24 hrs using nanosuspension formulation by LC-MS/MS analysis; type: ADME, organism-based; details: in vivo
Method in brief: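 Single oral gavage of a nanosuspension (API:polymer 4:1), diluted with vehicle on the dosing day, at 100, 250 or 500 mg/kg to male Sprague Dawley rats, 3 per dose. Plasma was sampled from 0.5 to 24 h.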

[8] = AUC (0 to 24 hrs) in Sprague-Dawley rat at 125 mg/kg, po administered via gavage after 24 hrs using HPMC formulation by LC-MS/MS analysis; type: ADME, organism-based; set-up: route oral, dose 125 mg/kg, time <=24; details: in vivo; method in brief: as §1
[9] = Drug level in Sprague-Dawley rat brain hippocampus at 0.03 mg/kg, iv after 30 min by LC-MS/MS analysis; type: ADME, organism-based; details: read-out: Drug uptake; method in brief: as §2
[10] = Drug level in Sprague-Dawley rat brain cerebellum at 0.03 mg/kg, iv after 120 min by LC-MS/MS analysis; type: ADME, organism-based; details: read-out: Drug uptake
Method in brief: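 Rats (n=3 per group) received a single IV dose of 0.03 mg/kg in 50% (w/v) PEG/water at pH 7.4 and were sacrificed at 5, 10, 30, 60 and 120 min. Cerebellum, cortex, striatum and hippocampus were weighed, homogenized and analyzed by LC-MS/MS, with levels normalized to tissue weight.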

[11] = Toxicity in Sprague-Dawley rat up to 500 mg/kg/day, po administered as nanosuspension measured for 14 days; type: organism-based; details: in vivo, 336 h, time 14 day
Method in brief: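 Repeated daily oral dosing of a nanosuspension to rats for 14 days, with 500 mg/kg/day as the high dose. Clinical observations were recorded, and animals were moved to individual caging on Day 6.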

[12] = Protein binding in rat plasma assessed as unbound fraction at 0.5 uM after 6 hrs by equilibrium dialysis method; type: ADME, cell-free
[13] = Tmax in Sprague-Dawley rat brain at 3 mg/kg, po by LC-MS/MS analysis; type: ADME, organism-based
Method in brief: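 Rats dosed orally at 3 mg/kg in 20% HP-β-CD. Brain concentrations were measured over a 6 h time course (0.5, 2, 6 h) alongside ex vivo GluN2B occupancy, n=2.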

[14] = Half life in Sprague-Dawley rat at 0.5 mg/kg, iv by LC-MS/MS analysis; type: ADME, organism-based; details: in vivo
[15] = Protein binding in human plasma assessed as unbound fraction at 0.5 uM after 6 hrs by equilibrium dialysis method; type: ADME, cell-free
[16] = AUC (0 to 24 hrs) in Sprague-Dawley rat at 500 mg/kg, po administered via gavage after 24 hrs using nanosuspension formulation by LC-MS/MS analysis; type: ADME, organism-based; set-up: route oral, dose 500 mg/kg, time <=24; details: in vivo; method in brief: as §1
[17] = Oral bioavailability in Sprague-Dawley rat at 2.5 mg/kg using 1:1 PEG-400/water formulation by LC-MS/MS analysis; type: ADME, organism-based; details: in vivo
Method in brief: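 Rats dosed 0.5 mg/kg i.v. and 2.5 mg/kg p.o., n=3 ± SD. Default vehicle is 20% HP-β-CD; one PK set used 1:1 PEG400/water and another 30% SBE-β-CD.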

[18] = tested on: Rattus norvegicus; test: Ex vivo receptor occupancy at GluN2B in po dosed Sprague-Dawley rat assessed as total plasma concentration causing 70% 3-[3H] 1-(azetidin-1-yl)-2-[6-(4-fluoro-3-methyl-phenyl)pyrrolo[3,2-b]pyridin-1-yl]-ethanone labelling measured after 60 mins by autoradiography; type: functional, organism-based
Method in brief: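 Oral dosing in rat at 8 dose levels, vehicle 20% HP-β-CD, 3 animals per group. Hippocampal GluN2B occupancy was measured ex vivo by autoradiography at 60 min post dose with the [3H] pyrrolopyridine tracer on brain slices. Labelling was expressed as percent of naïve control rats. EC70 was taken as the total (bound + unbound) plasma concentration giving 70% occupancy, with a 95% confidence interval.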

[19] = target: Cytochrome P450 3A4 (Homo sapiens, UniProt P08684); test: Time-dependent inhibition of CYP3A4 in human liver microsomes at 10 uM using nifedipine as substrate by LC-MS/MS analysis; type: ADME
Sequence of Cytochrome P450 3A4 (P08684 whole entry): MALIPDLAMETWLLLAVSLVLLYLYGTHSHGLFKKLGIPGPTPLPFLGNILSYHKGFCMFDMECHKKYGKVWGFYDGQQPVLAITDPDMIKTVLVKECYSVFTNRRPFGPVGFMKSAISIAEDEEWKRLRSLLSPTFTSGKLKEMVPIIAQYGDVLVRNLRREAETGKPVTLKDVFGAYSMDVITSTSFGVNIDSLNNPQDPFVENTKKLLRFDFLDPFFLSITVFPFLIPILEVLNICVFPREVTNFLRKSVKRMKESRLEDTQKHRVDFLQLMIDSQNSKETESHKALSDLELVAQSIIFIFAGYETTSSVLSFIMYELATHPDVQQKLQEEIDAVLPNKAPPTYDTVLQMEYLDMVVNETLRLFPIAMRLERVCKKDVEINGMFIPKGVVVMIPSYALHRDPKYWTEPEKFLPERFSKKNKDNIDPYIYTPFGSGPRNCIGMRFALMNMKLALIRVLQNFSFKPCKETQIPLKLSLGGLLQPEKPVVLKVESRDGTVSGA
Method in brief: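 CYP3A4 time-dependent inhibition in human liver microsomes. The compound (0.4 to 10 μM) was tested with and without 30 min preincubation. IC50 was taken from percent activity remaining versus vehicle, averaged over two independent experiments. A >2-fold IC50 shift after preincubation was the threshold for time-dependent inhibition.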

[20] = Cmax in Sprague-Dawley rat at 125 mg/kg, po administered via gavage after 24 hrs using HPMC formulation by LC-MS/MS analysis; type: ADME, organism-based; set-up: route oral, time 24 hrs, dose 125 mg/kg; details: in vivo; method in brief: as §1
[21] = target: Cytochrome P450 2C9 (Homo sapiens, UniProt P11712); test: Inhibition of CYP2C9 in human liver microsomes using tolbutamide as substrate measured after 15 mins by LC-MS/MS analysis; type: ADME
Sequence of Cytochrome P450 2C9 (P11712 whole entry, canonical isoform): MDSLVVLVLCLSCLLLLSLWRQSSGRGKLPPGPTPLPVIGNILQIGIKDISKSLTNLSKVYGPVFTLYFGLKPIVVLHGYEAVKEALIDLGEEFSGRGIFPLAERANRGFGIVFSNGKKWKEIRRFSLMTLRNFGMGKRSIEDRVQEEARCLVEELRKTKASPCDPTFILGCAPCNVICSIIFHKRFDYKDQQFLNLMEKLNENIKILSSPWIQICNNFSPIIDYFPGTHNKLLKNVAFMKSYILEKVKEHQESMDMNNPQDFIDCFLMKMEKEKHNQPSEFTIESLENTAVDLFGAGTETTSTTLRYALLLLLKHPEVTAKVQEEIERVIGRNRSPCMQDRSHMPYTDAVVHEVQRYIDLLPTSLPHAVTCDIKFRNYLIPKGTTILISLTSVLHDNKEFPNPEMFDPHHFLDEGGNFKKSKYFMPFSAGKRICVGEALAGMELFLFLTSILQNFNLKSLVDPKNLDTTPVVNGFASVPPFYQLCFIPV
Method in brief: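 Human liver microsomes incubated with isoform-specific probe substrates and the test compound at concentrations up to 20 µM. IC50 derived from inhibition of metabolite formation; mean of two independent experiments, with known specific inhibitors as positive controls.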

## Cn1c(=O)n(CC(=O)N2CCC2)c2cc(-c3ccc(C(F)(F)F)s3)cnc21
[1]
  AUC(0-t): 22500 ng·h/mL
[2]
  Vdss: 1.9 L/kg
[3]
  Tmax: 18 min
[4]
  efflux ratio at 1 h, 5 µM: 2.1
[5]
  Cmax: 6140 ng/mL
[6]
  concentration at 5 min: 19.3 ng/mL
[7]
  Tmax: 162 min
[8]
  AUC(0-t): 22800 ng·h/mL
[9]
  concentration at 0.5 h: 22.7 ng/mL
[10]
  concentration at 2 h: 6.9 ng/mL
[11]
  Activity: Non-Toxic
[12]
  fraction unbound at 6 h, 0.5 µM: 0.053
[13]
  Tmax: 30 min
[14]
  half-life: 48 min
[15]
  fraction unbound at 6 h, 0.5 µM: 0.046
[16]
  AUC(0-t): 156000 ng·h/mL
[17]
  bioavailability: 132%
[18]
  Cp: 716 ng/mL
[19]
  TDI: Not Active
[20]
  Cmax: 4240 ng/mL
[21]
  IC50: > 50 µM
